Results: ChEMBL document CHEMBL1287650, “Structural modification of a specific antimicrobial lead against Helicobacter pylori discovered from traditional Chinese medicine and a structure-activity relationship study” (2010)
Converted amounts (≈) assume the structure as drawn.

Tests used:
Type in all cases: functional
Helicobacter pylori = experiment: Antibacterial activity against Helicobacter pylori SS1 assessed as inhibition of visible growth after 96 hrs by agar dilution method; settings: SS1, 96 h
Method in brief: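 Agar dilution on Columbia Blood Agar Base with 7% defibrinated sheep blood; compounds dissolved in minimal DMSO, two-fold serial dilutions mixed into medium. Inoculum: cells in saline at 10⁸ CFU/mL. Incubated 37 °C, 96 h, 5% O₂/10% CO₂/85% N₂. DMSO-only blank and metronidazole positive control run alongside. MIC = lowest concentration completely inhibiting visible growth.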

Escherichia coli = experiment: Antibacterial activity against Escherichia coli ATCC 25922 after 18 hrs; settings: ATCC 25922, 18 h
Bacillus subtilis = experiment: Antibacterial activity against Bacillus subtilis CMCC 63501 after 18 hrs; settings: CMCC 63501, 18 h
[1] = Antifungal activity against Saccharomyces sake after 48 hrs; settings: Saccharomyces sp.
Method in brief: (§1)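 Fungi grown in Sabouraud dextrose broth at 37 °C for 48 h with compounds and positive control dissolved in DMSO; DMSO-only cultures served as blank controls.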

Nannizzia gypsea = experiment: Antifungal activity against Microsporum gypseum after 48 hrs; method in brief: as §1
[2] = tested on: Staphylococcus epidermidis; experiment: Antibacterial activity against Staphylococcus epidermidis ATCC 12228 after 18 hrs; settings: ATCC 12228, 18 h
Pseudomonas aeruginosa = experiment: Antibacterial activity against Pseudomonas aeruginosa ATCC 14502 after 18 hrs; settings: ATCC 14502, 18 h
Shigella flexneri = experiment: Antibacterial activity against Shigella flexneri F2a after 18 hrs
Staphylococcus aureus = experiment: Antibacterial activity against Staphylococcus aureus ATCC 25923 after 18 hrs; settings: ATCC 25923, 18 h
Candida albicans = experiment: Antifungal activity against Candida albicans ATCC 1600 after 48 hrs; settings: ATCC 1600, 48 h; method in brief: as §1
Trichophyton rubrum = experiment: Antifungal activity against Trichophyton rubrum after 48 hrs; method in brief: as §1
Micrococcus luteus = experiment: Antibacterial activity against Micrococcus luteus ATCC 9341 after 18 hrs; settings: ATCC 9341, 18 h

For `CC(=O)Oc1c2occc2cc2ccc(=O)oc12`, the MIC (Helicobacter pylori) was > 50 µg/mL.

`Cc1coc2cc3oc(=O)ccc3cc12` showed an MIC (Helicobacter pylori) of 12.5 µg/mL (≈ 62.4 µM).

For `O=c1ccc2cc3cc(CCl)oc3cc2o1`, the MIC (Helicobacter pylori) was > 50 µg/mL.

Work on `COc1c2occc2c(CCl)c2ccc(=O)oc12` yielded an MIC (Helicobacter pylori) of 25 µg/mL (≈ 94.5 µM).

For `O=c1ccc2cc3cc([N+](=O)[O-])oc3cc2o1`, the MIC (Helicobacter pylori) was 3.12 µg/mL (≈ 13.5 µM).

For `O=c1ccc2cc3ccoc3c(O)c2o1` [XANTHOTOXOL], the MIC (Helicobacter pylori) was > 50 µg/mL.

In the case of `O=c1cc(CO)c2cc3ccoc3cc2o1`, the MIC (Helicobacter pylori) is reported as 0.78 µg/mL (≈ 3.61 µM).

For `COCc1c2ccoc2c(OC)c2oc(=O)ccc12`, the MIC (Helicobacter pylori) was > 50 µg/mL.

For `CCOCc1c2ccoc2c(OC)c2oc(=O)ccc12`, the MIC (Helicobacter pylori) was > 50 µg/mL.

Molecule `O=c1ccc2c([N+](=O)[O-])c3ccoc3c(O)c2o1` has an MIC (Helicobacter pylori) of 25 µg/mL (≈ 101 µM).

With `COc1c2occc2c(Cl)c2ccc(=O)oc12` the MIC (Helicobacter pylori) was > 50 µg/mL.

`O=c1cc(CBr)c2cc3ccoc3cc2o1` gave an MIC (Helicobacter pylori) of 1.56 µg/mL (≈ 5.59 µM).

For `COc1c2occc2c(CNc2ccc([N+](=O)[O-])cc2)c2ccc(=O)oc12`, the MIC (Helicobacter pylori) was > 50 µg/mL.

`O=c1ccc2cc3cc(Cl)oc3cc2o1` showed an MIC (Helicobacter pylori) of 6.25 µg/mL (≈ 28.3 µM).

In the case of `CCN(CC)S(=O)(=O)c1c2ccoc2c(OC)c2oc(=O)ccc12`, the MIC (Helicobacter pylori) is reported as > 50 µg/mL.

In the case of `CCOCc1cc2cc3ccc(=O)oc3cc2o1`, the MIC (Helicobacter pylori) is reported as > 50 µg/mL.

`O=Cc1cc(=O)oc2cc3occc3cc12` gave an MIC (Helicobacter pylori) of 1.56 µg/mL (≈ 7.28 µM).

In the case of `Cc1cc(=O)oc2cc3occc3cc12`, the MIC (Escherichia coli) is reported as > 64 µg/mL, the MIC (Bacillus subtilis) is reported as > 64 µg/mL and the MIC [1] is reported as > 64 µg/mL. For the same molecule, the MIC (Nannizzia gypsea) was > 64 µg/mL, the MIC (Helicobacter pylori) was 0.39 µg/mL (≈ 1.95 µM) and the MIC [2] was > 64 µg/mL. For the same molecule, the MIC (Pseudomonas aeruginosa) was > 64 µg/mL, the MIC (Shigella flexneri) was > 64 µg/mL and the MIC (Staphylococcus aureus) was > 64 µg/mL. The MIC (Candida albicans) was > 64 µg/mL, the MIC (Trichophyton rubrum) was > 64 µg/mL and the MIC (Micrococcus luteus) was > 64 µg/mL.

In the case of `CCCCOCc1cc2cc3ccc(=O)oc3cc2o1`, the MIC (Helicobacter pylori) is reported as 50 µg/mL (≈ 184 µM).

`COc1ccc(NCc2c3ccoc3c(OC)c3oc(=O)ccc23)cc1` gave an MIC (Helicobacter pylori) of 12.5 µg/mL (≈ 35.6 µM).

For `O=c1ccc2cc3ccoc3cc2o1` [PSORALEN], the MIC (Escherichia coli) was > 64 µg/mL, the MIC (Bacillus subtilis) was > 64 µg/mL and the MIC [1] was > 64 µg/mL. The MIC (Nannizzia gypsea) was > 64 µg/mL, the MIC (Helicobacter pylori) was 6.25 µg/mL (≈ 33.6 µM) and the MIC [2] was > 64 µg/mL. For the same molecule, the MIC (Pseudomonas aeruginosa) was > 64 µg/mL, the MIC (Shigella flexneri) was > 64 µg/mL and the MIC (Staphylococcus aureus) was > 64 µg/mL. The MIC (Candida albicans) was > 64 µg/mL, the MIC (Trichophyton rubrum) was > 64 µg/mL and the MIC (Micrococcus luteus) was > 64 µg/mL.

Molecule `Cc1c2ccoc2cc2oc(=O)ccc12` has an MIC (Helicobacter pylori) of 12.5 µg/mL (≈ 62.4 µM).

Molecule `CC(=O)Oc1c2occc2c([N+](=O)[O-])c2ccc(=O)oc12` has an MIC (Helicobacter pylori) of 25 µg/mL (≈ 86.4 µM).

In the case of `COc1ccc(NS(=O)(=O)c2c3ccoc3c(OC)c3oc(=O)ccc23)cc1`, the MIC (Helicobacter pylori) is reported as > 50 µg/mL.

For `CCCOCc1c2ccoc2c(OC)c2oc(=O)ccc12`, the MIC (Helicobacter pylori) was > 50 µg/mL.

For `COc1c2occc2c(N)c2ccc(=O)oc12`, the MIC (Helicobacter pylori) was 25 µg/mL (≈ 108 µM).

With `O=c1cc(C(F)(F)F)c2cc3ccoc3cc2o1` the MIC (Helicobacter pylori) was 12.5 µg/mL (≈ 49.2 µM).

With `COc1c2occc2c(Br)c2ccc(=O)oc12` the MIC (Helicobacter pylori) was > 50 µg/mL.

In the case of `CC(=O)OCc1cc2cc3ccc(=O)oc3cc2o1`, the MIC (Helicobacter pylori) is reported as > 50 µg/mL.

For `O=C(O)COc1c2occc2cc2ccc(=O)oc12`, the MIC (Helicobacter pylori) was > 50 µg/mL.

For `CCCCOCc1c2ccoc2c(OC)c2oc(=O)ccc12`, the MIC (Helicobacter pylori) was 50 µg/mL (≈ 165 µM).

Work on `O=c1ccc2cc3cc(Br)oc3cc2o1` yielded an MIC (Helicobacter pylori) of 6.25 µg/mL (≈ 23.6 µM).

With `COc1c2occc2c([N+](=O)[O-])c2ccc(=O)oc12` the MIC (Escherichia coli) was > 64 µg/mL, the MIC (Bacillus subtilis) was > 64 µg/mL and the MIC [1] was > 64 µg/mL. The MIC (Nannizzia gypsea) was > 64 µg/mL, the MIC (Helicobacter pylori) was 1.56 µg/mL (≈ 5.97 µM) and the MIC [2] was > 64 µg/mL. For the same molecule, the MIC (Pseudomonas aeruginosa) was > 64 µg/mL, the MIC (Shigella flexneri) was > 64 µg/mL and the MIC (Staphylococcus aureus) was > 64 µg/mL. The MIC (Candida albicans) was > 64 µg/mL, the MIC (Trichophyton rubrum) was > 64 µg/mL and the MIC (Micrococcus luteus) was > 64 µg/mL.

With `CCOC(=O)COc1c2occc2cc2ccc(=O)oc12` the MIC (Helicobacter pylori) was > 50 µg/mL.

For `CCN(CC)Cc1cc2cc3ccc(=O)oc3cc2o1`, the MIC (Helicobacter pylori) was > 50 µg/mL.

For `CCN(CC)Cc1c2ccoc2c(OC)c2oc(=O)ccc12`, the MIC (Helicobacter pylori) was > 50 µg/mL.

With `CCOc1c2occc2cc2ccc(=O)oc12` the MIC (Helicobacter pylori) was > 50 µg/mL.

`Cc1ncc([N+](=O)[O-])n1CCO` [METRONIDAZOLE] showed an MIC (Helicobacter pylori) of 0.5 µg/mL (≈ 2.92 µM).

For `COc1c2occc2c(S(=O)(=O)OC)c2ccc(=O)oc12`, the MIC (Helicobacter pylori) was > 50 µg/mL.

For `COc1c2occc2c(/N=C/c2ccccc2)c2ccc(=O)oc12`, the MIC (Helicobacter pylori) was > 50 µg/mL.

For `COc1c2occc2cc2ccc(=O)oc12` [METHOXSALEN], the MIC (Helicobacter pylori) was 25 µg/mL (≈ 116 µM).

`CC(=O)OCc1cc(=O)oc2cc3occc3cc12` gave an MIC (Helicobacter pylori) of 1.56 µg/mL (≈ 6.04 µM).

In the case of `O=c1cc(-c2ccccc2)c2cc3ccoc3cc2o1`, the MIC (Helicobacter pylori) is reported as 12.5 µg/mL (≈ 47.7 µM).

In the case of `COCc1cc2cc3ccc(=O)oc3cc2o1`, the MIC (Helicobacter pylori) is reported as 50 µg/mL (≈ 217 µM).

For `COc1c2occc2c(S(=O)(=O)Nc2ccc([N+](=O)[O-])cc2)c2ccc(=O)oc12`, the MIC (Helicobacter pylori) was > 50 µg/mL.

In the case of `CCCc1cc(=O)oc2cc3occc3cc12`, the MIC (Helicobacter pylori) is reported as 12.5 µg/mL (≈ 54.8 µM).

In the case of `COc1c2occc2c(S(N)(=O)=O)c2ccc(=O)oc12`, the MIC (Helicobacter pylori) is reported as > 50 µg/mL.

In the case of `COc1c2occc2c(S(=O)(=O)Oc2ccccc2)c2ccc(=O)oc12`, the MIC (Helicobacter pylori) is reported as > 50 µg/mL.

`CCc1cc(=O)oc2cc3occc3cc12` gave an MIC (Helicobacter pylori) of 6.25 µg/mL (≈ 29.2 µM).
